Measurements from different studies.
Protocols differ between the studies behind these lines. Values after ≈ are worked out from the molar mass of the structure shown.

SMILES | target or system | assay | test system | conditions | measurement | value
Cc1ncc([N+](=O)[O-])n1CCO | Clostridioides difficile | microbial growth | – | – | MIC90 | 0.25 µg/mL (≈ 1.46 µM)
COc1ccc(C[C@@H]2c3cc(Oc4cc(C[C@@H]5c6cc(O)c(OC)cc6CCN5C)ccc4O)c(OC)cc3CCN2C)cc1 | Severe acute respiratory syndrome coronavirus 2 | cytopathic effect, inhibitor | Vero C1008 | 0.7812 µM | inhibition | 0%
Nc1ccn([C@@H]2CS[C@H](CO)O2)c(=O)n1 | Hepatitis B virus | viral replication, qPCR | HepG2.2.15 | 14 days | IC50 | 50 nM
[O-][N+]1=C(c2ccc(Cl)cc2)C2=NCCN2c2ccccc21 | Clostridioides difficile | microbial growth | – | – | MIC50 | 0.25 µg/mL (≈ 0.84 µM)
C=C[C@@](C)(/C=C/c1ccc(O)cc1)CCC=C(C)C | Severe acute respiratory syndrome coronavirus 2 | cytopathic effect, inhibitor | Vero C1008 | 1.562 µM | inhibition | 0%
COc1c2c(cc3c1OCO3)[C@]13C=C[C@H](OC)C[C@@H]1[N@](C2)C[C@H]3OC(=O)c1ccc2ccccc2c1 | PANC-1 | cell growth or viability, WST-1 | – | – | IC50 | > 10000 nM
C=CCNC1=C2C[C@@H](C)C[C@H](OC)[C@H](O)[C@@H](C)/C=C(\C)[C@H](OC(N)=O)[C@@H](OC)/C=C\C=C(/C)C(=O)NC(=C(C)C1=O)C2=O | ARPE-19 | cell growth or viability, MTT | – | – | IC50 | > 20000 nM
C[C@H]1COCCN1c1nc(NCc2cccnc2C(F)(F)F)c2cccnc2n1 | Clostridioides difficile | microbial growth, broth dilution | R20291 | – | MIC | 64 µg/mL (≈ 158 µM)
C=CCNC1=C2C[C@@H](C)C[C@H](OC)[C@H](O)[C@@H](C)/C=C(\C)[C@H](OC(N)=O)[C@@H](OC)/C=C\C=C(/C)C(=O)NC(=C(c3ccccc3)C1=O)C2=O | ARPE-19 | cell growth or viability, MTT | – | – | IC50 | > 20000 nM
N#C[C@]1(CO)O[C@@H](n2cc(F)c3c(N)ncnc32)C[C@@H]1O | Hepatitis B virus | viral replication, qPCR | HepG2.2.15 | 14 days | IC50 | 26 nM
